RAM inhibit = blocks the yeast RAM network; S. cerevisiae dse1pr::URA3 reporter, 5-FOA growth OD615, 2 d; analog-sensitive cbk1-as2 kinase mutant strain; inhibition, % at 50 µM; 190,000 compounds, 1.8% hits;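 active means inhibition above a set limit, 3 SD over mean compound inhibition, cut at about 8.4% in these data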;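 further: inhibition rescues growth on 5-FOA so higher OD means more RAM inhibition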
Yeast growth inh = reduces growth of yeast BB579 in restrictive medium; AID 804; inhibition, % at 10 µM; S. cerevisiae BB579 growth, OD615, 48 h; 140,000 compounds, 0.51% hits;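 active means inhibition above a set limit, 3 SD over the mean compound inhibition, cut at about 44% in these data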
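Detection: OD615 turbidity measurement; Material: Saccharomyces cerevisiae DeaD strain BB579, replicative lifespan model yeast; Timing: 48 h exposure, 30 °C; Doses: single 10 µM dose; Medium: CSMM-D restrictive synthetic medium containing dextrose (glucose); Controls: amphotericin B at 10 µg/mL as positive control.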
Yeast lifespan up = extends the lifespan of yeast. inhibition of the nicotinamide effect, % at 10 µM. 130,000 compounds, 0.68% hits. AID 775. S. cerevisiae growth with nicotinamide, OD615; deaD strain in restrictive glucose medium;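 active means inhibition above a set limit, placed 3 SD over the median of all compounds, cut at about 26% in these data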
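assay system = DeaD-strain S. cerevisiae | measured by = absorbance at 615 nm | probe or stimulus = nicotinamide 1.5 mM | buffer or medium = CSMM-D glucose medium, restrictive | times = 48 h at 30 °C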
Insulin prom inh = TRM-6 insulin promoter activity inhibition. 130,000 compounds, 0.9% hits. inhibition, % at 2 µM. TRM-6 cells, insulin promoter-eGFP reporter, imaging; reporter expression induced with tamoxifen;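 active means inhibition above the mean plus 3 SD, with well images judged a real hit on visual review, cut at about 60% in these data, passing the limit was not always enough; inconclusive means inhibition over the cutoff but images rejected on review; inactive means inhibition not above the cutoff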
Insulin prom up = MIN6 insulin promoter up-regulation. MIN6 insulin promoter-GFP reporter, high-content imaging; hits give high values. z-score at 5 µM. 190,000 compounds, 0.3% hits;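 active means z-score above 3 at 5 µM with at least 500 cells counted in the well; inconclusive means wells under 500 cells, flagged as cytotoxic or low count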
A number is an active result; - = inactive; ? = inconclusive; . = no result given. This is a sample that favours compounds with a hit; in the whole collection about 3% have one here.

SMILES | RAM inhibit | Yeast growth inh | Yeast lifespan up | Insulin prom inh | Insulin prom up
COc1ccc(C(=O)NC(=S)Nc2cccc(Cl)c2N2CCOCC2)cc1[N+](=O)[O-] | - | - | - | . | -
COc1ccc(Cl)cc1NC(=S)NCCSc1ccc(C)cc1 | 9.4 | - | - | . | -
COc1ccc(OC)c(-n2c(=S)[nH]c3cc(C(=O)N4CCN(c5ccccc5)CC4)ccc3c2=O)c1 | - | . | . | . | -
Cc1onc(-c2c(Cl)cccc2Cl)c1-c1nc2cc(Cl)ccc2c(=O)o1 | . | . | . | . | -
CS(=O)(=O)N1CCC(C(=O)Nc2ccc(OCc3ccccc3)cc2)CC1 | - | - | - | 71.0 | -
CCOC(=O)C1=NN(c2ccccc2C)C2=NC(C)=C(C(=O)OC)C(c3cccs3)N12 (stereo not given) | - | - | . | - | .
COC(=O)c1c(N2C(=O)Nc3ccccc3N2O)sc2c1CCCC2 | - | - | - | 68.8 | -
FC(F)Sc1nc2ccccc2[nH]1 | . | . | . | . | -
COc1ccc(C(=O)C2CCCN(C3Cc4ccccc4C3)C2)c(OC)c1 (stereo not given) | - | . | . | - | -
N#Cc1c(/N=C/c2ccccc2)oc(-c2ccccc2)c1-c1ccccc1 | - | - | . | - | -
O=C(CSc1nnc(-c2ccncc2)n1Cc1ccccc1)NC1CCCCC1 | . | . | . | . | -
COc1ccccc1/C=C/C(=C1/C(=O)N(c2ccccc2)N=C1C)c1ccc(C)cc1 | - | - | - | 71 | -
N#Cc1ccc(-c2cccnc2)nc1SCc1ccc(Cl)cc1Cl | - | - | - | . | -
Cc1cc(Br)ccc1-n1[nH]c(C)c(C=Nc2cccc3nsnc23)c1=O | - | . | . | . | -
O=c1oc2c(-c3ccc([N+](=O)[O-])cc3)cc(O)cc2s1 | . | . | . | . | -
CCC1=C(OC(=O)N(CC)CC)N2C(=O)OC(=NCC3CC3)[C@]2(Cc2ccccc2)[C@H]2C1=CC[C@H]1C(=O)N(CC)C(=O)[C@H]12 | . | . | . | . | -
CC(C)N1CCC(NC(=O)Nc2ccc3c(c2)OCO3)CC1 | - | . | . | . | -
O=C(Nc1ccc(F)cc1)N1CCOCC1 | - | - | - | - | -
CC(=O)NCCc1nc2ccccc2n1CCOc1ccccc1 | . | . | . | . | -
CC1=NN(c2ccc(C(F)(F)F)cn2)C(=O)C1 | - | - | 58.1 | - | -
O=C(NCC1CCCO1)c1ccc(NS(=O)(=O)c2ccccc2)cc1 (stereo not given) | - | . | . | . | -
CCn1c(=O)c(C(=O)NCc2ccc(OC)c(OC)c2)c(O)c2ccccc21 | - | - | - | - | -
CCCCOc1ccc(S(=O)(=O)NNC(=O)c2cc3ccccc3o2)cc1 | 10 | - | - | - | -
Cc1cc(C(F)(F)F)nc(SCc2ccc(C(=O)O)o2)n1 | - | - | - | 73 | -
O=C(Nc1ccc2c(c1)OCCO2)N1CCOCC1 | - | . | . | 78 | -
SMILES | RAM inhibit | Yeast growth inh | Yeast lifespan up | Insulin prom inh | Insulin prom up
O=C(CSc1nc2cc(Cl)ccc2s1)NCc1ccc2c(c1)OCO2 | 10.5 | - | - | - | -
Cc1ccc(C(=O)OCC(=O)NCc2ccco2)cc1 | - | - | 56 | - | -
CCOC(=O)N1CCN(C(=O)c2oc3ccc(S(=O)(=O)N4CCCCC4)cc3c2C)CC1 | - | - | - | . | -
Cc1ccc(Nc2cc(C)nn2-c2nc(C)cc(C)n2)cc1 | - | - | - | - | -
CC(=O)C1=C(C)NC(=O)CC1c1ccc(F)cc1 (stereo not given) | - | . | . | - | -
CC(C)NC(=O)/C(C#N)=C\c1ccc(N(C)C)o1 | - | . | . | - | 11.5
C=CCOc1c(Cl)cc(CNc2ccc(C)c(Cl)c2)cc1OC | - | - | - | - | -
CO/N=C(/CS(=O)(=O)Cc1ccccc1Cl)c1ccc(Cl)cc1Cl | - | - | - | - | -
CC12CCC(C(=O)N3CCCCC3)(CC1=O)C2(C)C (stereo not given) | - | - | - | - | -
CS(=O)(=O)Oc1ccc(Br)cc1/C=C1/N=C(c2ccco2)OC1=O | - | - | 49.4 | - | -
COC(=O)c1nn(-c2ccccc2)c2nnc(Cc3ccc(C)cc3)c(=O)n12 | - | - | - | - | -
Cc1nn(C(C)(C)C)c(OC(=O)c2ccco2)c1Sc1ccccc1 | - | - | - | - | .
Cc1cccnc1CN1CCN(Cc2nc(Cc3cccc(F)c3)no2)CC1 | - | . | . | . | -
Cn1nccc1C(=O)OCC(=O)Nc1nc(-c2ccccc2)cs1 | 9.4 | - | - | . | -
CON/C=C(\C=Nc1ccc(Cl)cc1)c1ncc(C(F)(F)F)cc1Cl | 11 | - | - | - | -
O=C(Cn1cnc2ccccc2c1=O)Nc1ccc(-c2nnc3n2CCCCC3)cc1 | - | - | - | 93 | .
Cc1ccc(N(CC(=O)NCCSc2nc3ccccc3s2)S(=O)(=O)c2ccccc2)c(C)c1 | 9.2 | - | - | - | -
O=C(CCCc1nc2ccccc2s1)N1CCN(S(=O)(=O)c2cccs2)CC1 | 8.8 | - | - | . | -
CC(c1ccccc1)N1CCn2c(nc3cc(NC(=O)c4cccs4)ccc32)C1 (stereo not given) | - | - | 55 | - | .
C=CCn1c(=O)c(C(=O)NCCc2ccccc2)c(O)c2ccccc21 | 10 | - | 29 | - | -
CCOCCCNCC(=O)Nc1ccc(S(=O)(=O)NC(C)CC)cc1 (stereo not given) | - | . | . | . | -
CSC1=NSC2=NC(=O)/C(=C\c3cccs3)C(=N)N12 | - | - | 42.5 | 79.3 | -
O=C(CCC(NC(=O)OCc1ccccc1)C(=O)OCc1ccccc1)NCC(=O)OCc1ccccc1 (stereo not given) | 8.8 | - | - | . | -
CS(=O)(=O)N1CCC(C(=O)Nc2ccccc2)CC1 | - | - | - | - | -
COc1ccc(/C(O)=C/C(=O)C(=O)Nc2c(C)n(C)n(-c3ccccc3)c2=O)cc1 | - | - | 73 | - | -
SMILES | RAM inhibit | Yeast growth inh | Yeast lifespan up | Insulin prom inh | Insulin prom up
Cc1cc(/C=C2\SC(=S)NC2=O)c(C)n1-c1ccccc1 | . | . | . | . | -
CCOC(=O)c1c2n(c3ccc(O)cc13)CCCCC2 | - | - | - | 85.7 | -
COc1ccc(N2C(=O)CS/C2=N\C(=S)Nc2ccccc2)cc1 | . | . | . | . | -
CCc1ccc(NC(=O)CSCc2ccc(C(=O)O)cc2)cc1 | - | . | . | . | .
O=C(C1CCC1)N1CCc2cc(S(=O)(=O)NCc3ccco3)ccc21 | - | - | - | 82 | -
CCOC(=O)/C(=C\c1cn(C)c2ccccc12)[N+](=O)[O-] | - | - | 44 | - | -
CS(=O)(=O)N1CCC(C(=O)Nc2cccc(C(F)(F)F)c2)CC1 | - | - | - | - | -
CCC(C(=O)OC)(C(=O)OC)c1ccc([N+](=O)[O-])cc1 | - | . | . | . | -
O=C(Nc1ccc(N2CCN(C(=O)c3cccs3)CC2)c(Cl)c1)c1ccco1 | - | - | - | - | -

Screening results deposited in PubChem BioAssay by several laboratories.
